Screening results as filed in PubChem BioAssay.
HUVEC prolif 384 – inhibitors of HUVEC proliferation, primary screen, cell-based, 384-well; CellTiter-Glo luminescence, 72 h; stronger effect = lower value; viability, % at 10 µM (by protocol); hit rate 1.1% among 86,000;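 active means viability at or below 30%; inactive means viability above 30%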;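 further: 100% = median luminescence of DMSO-only cell control wells on each plate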
Fibroblast inh – antiproliferative effect on LL 47 fibroblasts – human, LL 47 cells, CellTiter-Glo luminescence, primary screen; hit rate 1.1% among 85,000; viability, % at 10 µM; LL 47 human lung fibroblast viability, ATP luminescence; stronger effect = lower value;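 active means viability at or below 50% in the single dose screen; inactive means viability above 50%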;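 further: compound exposure lasted 72 h before the ATP readout; 100% = median luminescence of untreated cell-only wells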
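Test system: LL 47 human lung fibroblasts / Quantity: 1,150 cells in each well / Medium: IMEM growth medium with 15% fetal bovine serum / Incubation: 72 h compound exposure at 37 °C after overnight plating / Detection: CellTiter-Glo luminescence measuring cellular ATP / Read-out: % viability versus median cells-only luminescence / Benchmarks: cell-only wells, no compound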
PTEN del growth – growth suppression of PTEN-null HCT116, primary screen, cell-based, CellTiter-Glo; AID 827, 2007; viability, % at 10 µM; hit rate 1.2% among 140,000; HCT116 PTEN-null viability, 60 h; stronger effect = lower value;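 active means viability at or below a set limit, 4 SD under the median of all tested compounds, cut at about 3.7% in these data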;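 further: PTEN knockout HCT116 line with beta catenin targeted HCT116 as companion control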
HCT116 bCat-KO – primary screen for growth suppressors in beta-catenin knockout HCT116 cells (colon tumor, human); HCT116 beta-catenin knockout viability, CellTiter-Glo, 60 h; stronger effect = lower value; viability, % at 10 µM; hit rate 1.5% among 140,000; AID 818, 2007;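 active means viability at or under a set limit, the compound median less 4 SD, cut at about 6% in these data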;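 further: 0% = Hyamine 1622 control at 20 µM and 100% = untreated cell control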
H69AR growth 86K – proliferation blockers of H69AR lung cancer cells, primary screen, cell-based, human, 86K library | viability, % at 10 µM | H69AR lung tumor viability, ATP luminescence, 72 h; stronger effect = lower value | hit rate 6% among 85,000;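 active means viability at or below 40%; inactive means viability above 40%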;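 further: multidrug resistant small cell line overexpressing MRP-1 efflux transporter; 100% = mean luminescence of untreated control wells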
* = called active by the depositor; . = no result shown. The full list was thinned out, with hits kept by preference.

SMILES | HUVEC prolif 384 | Fibroblast inh | PTEN del growth | HCT116 bCat-KO | H69AR growth 86K
CN(C)c1ccc(-c2nn3c(-c4ccc(Cl)cc4Cl)nnc3s2)cc1 | 45 | 85 | 35 | 34 | 14*
C=CCNc1oc(COc2ccc(C)cc2)nc1C#N | 98 | 97 | 103 | 101 | 92
O=C1c2cccc3c([N+](=O)[O-])ccc(c23)C(=O)N1c1ccccn1 | . | . | 1.4* | 1.6* | .
Nc1c(Cl)ncnc1N/N=C/c1ccnc2ccccc12 | . | . | 97 | 96 | .
O=C(Nc1ccc(Cl)cc1C(=O)Nc1ccncc1)c1ccco1 | 73 | 70 | 79 | 68 | 36*
COc1ccc(CC(=O)OCC(=O)NC(=O)NC2CCCCC2)cc1 | 98 | 94 | 93 | 82 | 102
COc1cc(CC(=O)Nc2ccc(S(=O)(=O)N(C)C)cc2)cc(OC)c1OC | 108 | 105 | 93 | 88 | 102
COCCCNC(=O)c1cc2c(-c3ccc(Cl)cc3)nn(C)c2s1 | 56 | 74 | 94 | 87 | 74
Cc1ccc2cc(C3C(C#N)=C(N)Oc4c3ccc3cccnc43)c(=O)[nH]c2c1 (configuration not stated) | 80 | 51 | 93 | 82 | 37*
Cc1ccc(/C=C/c2ccc(=O)n(Cc3ccccc3Cl)n2)cc1 | 106 | 101 | 83 | 84 | 106
Cc1ccc(-n2nc(C(=O)N3CCN(C)CC3)c3c4ccccc4n(C)c3c2=O)cc1 | 89 | 97 | . | . | 82
O=C(Nc1c(C(=O)O)oc2ccc(Br)cc12)c1ccccc1 | 64 | 86 | 86 | 83 | 92
Cc1c(C2Nc3ccccc3NC3=C2C(=O)CC(C)(C)C3)cnn1C (configuration not stated) | 96 | 99 | 92 | 88 | 101
CCOC(=O)C1=C(C)OC(N)=C(C#N)C1c1c(C)nn(-c2ccccc2)c1Cl (configuration not stated) | 84 | 92 | 93 | 96 | .
CC(C)COc1ccc2[nH]c3c(c2c1)CCCC3=O | 20* | 92 | 82 | 83 | 93
COc1cccc(C2C=C(c3ccc(Br)s3)Nc3ncnn32)c1OC (configuration not stated) | 110 | 93 | 93 | 81 | 43
COc1ccc(Cl)cc1NC(=O)NC(C)c1ccncc1 (configuration not stated) | 87 | 101 | 72 | 80 | 52
Cc1nn(-c2ccccc2)c(OC(=O)c2cccs2)c1S(=O)(=O)c1ccc([N+](=O)[O-])cc1 | 88 | 100 | 97 | 96 | 7.9*
CCCC(=O)N1CCN(c2ccc(NC(=O)c3cc4ccccc4o3)cc2Cl)CC1 | 2.1* | 16* | 96 | 105 | 13*
Nc1nnnn1/N=C/c1cccc(Oc2ccccc2)c1 | 98 | 94 | 80 | 71 | 93
O=C(N/N=C\c1ccc(CNS(=O)(=O)c2ccc(Cl)cc2)o1)C(=O)Nc1ccc(Oc2ccccc2)cc1 | . | . | 2.0* | 1.4* | .
CCOC(=O)c1c(C(=O)OCC)c(C)n(CCc2ccc(OC)c(OC)c2)c1C | . | . | 98 | 86 | .
O=C(NCc1ccccn1)c1cn(-c2ccccc2)nc1-c1ccc(Cl)cc1 | . | . | 69 | 77 | .
O=C(NCc1ccc2c(c1)OCO2)C1CCC(CNS(=O)(=O)c2cccc3nsnc23)CC1 (configuration not stated) | 59 | 44* | 96 | 85 | 96
OCCNCc1cc(Br)ccc1OCc1ccc(Cl)cc1 | . | . | 67 | 62 | .
SMILES | HUVEC prolif 384 | Fibroblast inh | PTEN del growth | HCT116 bCat-KO | H69AR growth 86K
CCC(C)[C@@H](NC(=O)OC(C)(C)C)c1nnc(S(=O)(=O)Cc2cccc(C)c2)o1 (some centres not stated) | 76 | 6.2* | 54 | 21 | 1.6*
COC(=O)[C@@]1(Cc2ccc(F)cc2)[C@H]2c3cc(C(=O)N(C)C)n(Cc4nc5ccccc5[nH]4)c3C[C@H]2CN1C(=O)c1ccccc1 | . | . | 31 | 31 | .
Cc1oc(-c2ccccc2F)nc1CN1CCC(C(=O)NC2CCCCCCC2)CC1 | 68 | 96 | 29 | 18 | 73
COC(C)(C)[C@H](O)COc1c2ccoc2cc2oc(=O)ccc12 | . | . | 0.7* | 0.6* | .
O=C(Nc1ccc(F)cc1)c1nc[nH]c1C(=O)Nc1ccccc1[N+](=O)[O-] | . | . | 1.6* | 2.8* | .
O=C(c1cnn2c(C(F)(F)F)cc(-c3ccccc3)nc12)N1CCCc2ccccc21 | 87 | 91 | 98 | 94 | 36*
Cc1cc(C)n(S(=O)(=O)/C=C/c2ccccc2)n1 | 76 | 26* | 89 | 94 | 1.1*
O=C1c2[nH]nc(-c3ccccc3O)c2C(c2cccc(Cl)c2)N1CC1CCCO1 (configuration not stated) | 71 | 91 | 82 | 84 | 21*
CC(C)CCn1c(SCc2ccc(Cl)cc2)nc2c1c(=O)[nH]c(=O)n2C | 66 | 75 | 85 | 72 | 28*
CC(C)c1nc2sc3c(=O)n(N)cnc3c2c2c1COC(C)(C)C2 | . | . | 80 | 92 | .
COc1ccccc1CNC(=O)c1cc2c(=O)n(C)c3ccccc3c2n1C | 51 | 91 | . | . | 26*
CCOC(=O)N1CCN(c2ncnc3c2oc2nc(C(C)C)c4c(c23)CCC4)CC1 | 24* | 98 | 83 | 90 | 48
NC(=O)Cn1c(S(=O)(=O)Cc2ccccc2)nc2ccccc21 | 105 | 102 | . | . | 93
COC(=O)C1=C(C)N=c2s/c(=C3\C(=O)Nc4ccccc43)c(=O)n2C1c1ccccc1 (configuration not stated) | 3.3* | 82 | 94 | 98 | 0.9*
Clc1ccc2[nH]c3c(c2c1)CCc1cn[nH]c1-3 | 46 | 94 | 72 | 71 | 22*
CC(C)c1[nH]nc2c1C(c1cccs1)C(C#N)=C(N)O2 (configuration not stated) | 71 | 80 | 58 | 57 | 40*
CC(O)CNCc1ccc(-c2ccccc2)cc1 (configuration not stated) | . | . | 66 | 69 | .
COc1cc2cc(C(c3nnnn3C(C)(C)C)N3CCc4ccccc43)c(=O)[nH]c2cc1OC (configuration not stated) | 100 | 98 | 61 | 75 | 78
C=CCSc1nc(=O)n2cccc(C)c2n1 | . | . | 94 | 96 | .
CC(C)(C)OC(=O)N1CC=C2C(C#N)=C(N)C(C#N)(C#N)C(c3cccs3)C2C1 (configuration not stated) | 77 | 90 | 78 | 81 | 23*
CC(=O)/C=C/c1ccc2ccccc2n1 | 30* | 7.4* | 1.2* | 1.5* | 0.8*
CCOc1ccc(NC(=O)C(C)Oc2ccccc2C(=O)Nc2ccc(C)c(Cl)c2)cc1 (configuration not stated) | . | . | 23 | 33 | .
CC(C)(C)c1ccc(S(=O)(=O)N(CCCN2CCOCC2)Cc2cccs2)cc1 | . | . | 53 | 50 | .
O=C(Nc1nnc(-c2ccc3c(c2)CCCC3)o1)c1ccccc1Cl | 23* | 72 | 28 | 27 | 23*
CCN(CC)C(=O)Cn1nc(-c2ccccc2O)nc1SCC(=O)Nc1ccc(OC)cc1 | 78 | 93 | 75 | 84 | 35*
COc1ccc2c(c1)CCN=C2Cc1ccc(OC)c(OC)c1 | . | . | 60 | 55 | .
